From ChEMBL document CHEMBL1144182, “Antimicrobial and cytotoxic arylazoenamines. Part III: antiviral activity of selected classes of arylazoenamines” (Bioorg Med Chem, 2008)
Activity calls are given as the source filed them. No rule for the calls is given here.

Assays:
[1] = Cytotoxicity against mock-infected BHK cells assessed as reduction in cell viability after 96 hrs by MTT assay; type: cell-based, Mesocricetus auratus; details: hamster
Summary of the method: (§1)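 Cytotoxicity run in parallel with the antiviral assays. MDBK seeded at 6 × 10^5 and BHK at 1 × 10^6 cells/mL in maintenance medium with or without serial compound dilutions. Incubated 48–96 h at 37 °C, 5% CO2, then viability read by MTT. CC50 is the concentration reducing mock-infected cell viability by 50%.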

[2] = system: Respiratory syncytial virus; assay: Antiviral activity against RSV infected in Vero76 cells assessed as reduction in virus plaque formation after 4 days by MTT assay; type: functional, organism-based; details: human respiratory syncytial virus, Vero 76, 96 h
Vaccinia virus = assay: Antiviral activity against VV infected in Vero76 cells assessed as reduction in virus plaque formation after 4 days by MTT assay; type: functional, organism-based; details: Orthopoxvirus vaccinia; Vero 76
[3] = system: Bovine viral diarrhea virus 1; assay: Antiviral activity against BVDV infected in MDBK cells assessed as protection against virus-induced cytopathogenicity after 4 days by MTT assay; type: functional, organism-based; details: Bovine viral diarrhea virus isolates and strains, 96 h
Summary of the method: (§2)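 MDBK (BVDV) or BHK-21 (YFV) cells were seeded at 3 × 10^4 or 5 × 10^4 cells/well respectively and grown overnight to confluent monolayers at 37 °C in 5% CO2. Monolayers were infected at m.o.i. 0.01 in serum-free medium. After 1 h, MEM Earle's with 1% FCS was added, with or without serial compound dilutions. After 3–4 days at 37 °C, viability was read by MTT. EC50 was taken as 50% protection from virus-induced cytopathogenicity.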

[4] = system: Vesicular stomatitis virus; assay: Antiviral activity against VSV infected in Vero76 cells assessed as reduction in virus plaque formation after 4 days by MTT assay; type: functional, organism-based; details: Vero 76
Coxsackievirus B2 = assay: Antiviral activity against CVB2 infected in Vero76 cells assessed as reduction in virus plaque formation after 4 days by MTT assay; type: functional, organism-based; details: Enterovirus B, Vero 76, 96 h
Poliovirus 1 = assay: Antiviral activity against Sb1 virus infected in Vero76 cells assessed as reduction in virus plaque formation after 4 days by MTT assay; type: functional, organism-based; details: Enterovirus C, Sabin, Vero 76, 96 h
Yellow fever virus = assay: Antiviral activity against YFV infected in BHK21 cells assessed as protection against virus-induced cytopathogenicity after 4 days by MTT assay; type: functional, organism-based; details: BHK-21, 96 h; summary of the method: as §2
[5] = Cytotoxicity against mock-infected human MT4 cells assessed as reduction in cell viability after 96 hrs by MTT assay; type: cell-based
Summary of the method: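 Exponentially growing MT-4 cells seeded at 1 × 10^5 cells/mL in RPMI-1640 with 10% FCS, penicillin and streptomycin, with or without serial compound dilutions. Incubated at 37 °C, 5% CO2; viability read by MTT after 96 h. CC50 is the concentration reducing mock-infected cell viability by 50%.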

[6] = system: Human immunodeficiency virus 1; assay: Antiviral activity against HIV1 infected in MT4 cells assessed as virus-induced cytopathogenicity after 4 days; type: functional, organism-based
[7] = Cytotoxicity against mock-infected MDBK cells assessed as reduction in cell viability after 96 hrs by MTT assay; type: cell-based, Bos taurus; details: cattle; summary of the method: as §1
[8] = Cytotoxicity against mock-infected african green monkey Vero76 cells assessed as reduction in cell viability after 96 hrs by MTT assay; type: cell-based, Vero; details: chlorocebus sabaeus

| Compound | CC50 at 96 h [1] | EC50 [2] | Activity (Vaccinia virus) | EC50 [3] | Activity [4] | EC50 (Coxsackievirus B2) | EC50 (Poliovirus 1) | EC50 (Yellow fever virus) | CC50 at 96 h [5] | Activity [6] | CC50 at 96 h [7] | CC50 at 96 h [8] |
| --- | --- | --- | --- | --- | --- | --- | --- | --- | --- | --- | --- | --- |
| CN1C=C(/N=N/c2cccc(Cl)c2)CCC1 | 85 µM | 40 µM | inactive | 12 µM | inactive | 34 µM | > 75 µM | > 85 µM | > 100 µM | inactive | 87 µM | 75 µM |
| CN1C=C(/N=N/c2cc(C(F)(F)F)cc(C(F)(F)F)c2)CCC1 | 82 µM | > 100 µM | inactive | > 64 µM | inactive | > 100 µM | > 100 µM | > 82 µM | > 100 µM | inactive | 64 µM | > 100 µM |
| C(=C\N1CCSCC1)/N=N/c1ccccc1 | > 100 µM | > 30 µM | inactive | > 14 µM | inactive | 6 µM | > 30 µM | > 100 µM | 19 µM | inactive | 14 µM | 30 µM |
| CN1C=C(/N=N/c2ccccc2)CCC1 | > 100 µM | 75 µM | inactive | > 100 µM | inactive | > 100 µM | > 100 µM | > 100 µM | > 100 µM | inactive | > 100 µM | ≥ 100 µM |
| C(=C\N1CCCCC1)/N=N/c1ccccc1 | 67 µM | > 15 µM | inactive | > 7 µM | inactive | 7 µM | > 15 µM | 23 µM | 2 µM | inactive | 7 µM | 15 µM |
| FC(F)(F)c1cccc(/N=N\C2=C3CCCCN3CCC2)c1 | 40 µM | > 100 µM | inactive | > 8 µM | inactive | 21 µM | > 100 µM | > 40 µM | 4 µM | inactive | 8 µM | > 100 µM |
| Clc1ccc2c(/N=N/C3=C4CCCCN4CCC3)ccnc2c1 | 48 µM | > 85 µM | inactive | 5 µM | inactive | 51 µM | > 85 µM | > 48 µM | 15 µM | inactive | 40 µM | 85 µM |
| C(=C\N1CCCC1)/N=N/c1ccccc1 | 82 µM | 30 µM | inactive | > 63 µM | inactive | 4 µM | > 70 µM | > 82 µM | 8 µM | inactive | 63 µM | 70 µM |
| Clc1ccc(/N=N\C2=C3CCCCN3CCC2)cc1 | 69 µM | 25 µM | inactive | > 60 µM | inactive | 19 µM | > 80 µM | > 69 µM | 42 µM | inactive | 60 µM | 80 µM |
| O=[N+]([O-])c1cccc(/N=N\C2=C3CCCN3CCC2)c1 | 95 µM | > 100 µM | inactive | > 68 µM | inactive | 54 µM | 60 µM | > 95 µM | > 100 µM | inactive | 68 µM | > 100 µM |
| C(/N=N/c1ccccc1)=C1/CCCN1Cc1ccccc1 | 31 µM | 30 µM | inactive | > 74 µM | inactive | 16 µM | > 87 µM | > 31 µM | 22 µM | inactive | 74 µM | 87 µM |
| Clc1ccccc1/N=N\C1=C2CCCCN2CCC1 | 93 µM | 60 µM | inactive | > 100 µM | inactive | 32 µM | > 100 µM | > 93 µM | 78 µM | inactive | > 100 µM | > 100 µM |
| C(=C\N1CCN(c2ccccc2)CC1)/N=N/c1ccccc1 | 60 µM | 11 µM | inactive | > 5 µM | inactive | 5 µM | > 50 µM | 42 µM | 15 µM | inactive | 5 µM | 50 µM |
| Fc1ccc(/N=N\C2=C3CCCCN3CCC2)cc1C(F)(F)F | 60 µM | > 100 µM | inactive | > 100 µM | inactive | 45 µM | > 100 µM | > 60 µM | 3 µM | inactive | > 100 µM | > 100 µM |
| CN1C=C(/N=N/c2ccc(Cl)c(Cl)c2)CCC1 | 38 µM | > 100 µM | inactive | 7 µM | inactive | 14 µM | > 100 µM | > 38 µM | 43 µM | inactive | 73 µM | > 100 µM |
| Brc1ccc(/N=N\C2=C3CCCCN3CCC2)cc1 | 62 µM | > 92 µM | inactive | > 59 µM | inactive | 10 µM | > 92 µM | ≥ 62 µM | 27 µM | inactive | 59 µM | 92 µM |
| Clc1ccc(N2CCN(/C=C/N=N/c3ccccc3)CC2)cc1 | 29 µM | 7 µM | inactive | > 7.5 µM | inactive | 7 µM | > 45 µM | 7.5 µM | 21 µM | inactive | 7.5 µM | 45 µM |
| CN1/C(=C\N=N\c2ccccc2)C(C)(C)c2ccccc21.[O-][Cl+3]([O-])([O-])O | 47 µM | > 73 µM | inactive | > 20 µM | inactive | > 73 µM | > 73 µM | > 47 µM | 30 µM | inactive | 20 µM | 73 µM |
| Cc1ccc(/N=N/C=C2\CCCN2C)cc1 | > 100 µM | > 100 µM | inactive | 20 µM | inactive | 60 µM | > 100 µM | > 100 µM | > 100 µM | inactive | > 100 µM | > 100 µM |
| c1ccc2c(/N=N\C3=C4CCCCN4CCC3)cccc2c1 | 20 µM | > 90 µM | inactive | 6 µM | inactive | > 90 µM | > 90 µM | > 20 µM | 12 µM | inactive | > 100 µM | 90 µM |
| CN1/C(=C\N=N\c2ccc(Cl)cc2)C(C)(C)c2ccccc21 | 21 µM | > 100 µM | inactive | > 72 µM | inactive | > 100 µM | > 100 µM | > 21 µM | 55 µM | inactive | 72 µM | > 100 µM |
